Source: ChEMBL document CHEMBL2412964, “Discovery of novel tetrahydro-pyrazolo [4,3-c] pyridines for the treatment of neuropathic pain: synthesis and neuropharmacology” (Eur J Med Chem, 2013)

Columns and labels:
Rattus norvegicus [1] = assay: Antinociceptive activity in Wistar rat chronic constriction injury model assessed as reversal of spontaneous pain response at 100 mg/kg, ip after 60 mins (reference value: 4.6 +/- 0.6%); format: functional; conditions: route intraperitoneal
Rattus norvegicus [2] = assay: Antinociceptive activity in Wistar rat partial sciatic nerve ligation model assessed as reversal of spontaneous pain response at 100 mg/kg, ip after 60 mins (reference value: 2.9 +/- 0.3%); format: functional; conditions: route intraperitoneal
Rattus norvegicus [3] = assay: Antinociceptive activity in Wistar rat partial sciatic nerve ligation model assessed as reversal of tactile allodynia at 100 mg/kg, ip after 120 mins relative to control; format: functional; conditions: route intraperitoneal
Rattus norvegicus [4] = assay: Antinociceptive activity in Wistar rat chronic constriction injury model assessed as reversal of cold allodynia at 100 mg/kg, ip after 60 mins (reference value: 6.3 +/- 1.9%); format: functional; conditions: route intraperitoneal
Rattus norvegicus [5] = assay: Antinociceptive activity in Wistar rat partial sciatic nerve ligation model assessed as reversal of mechanical allodynia at 100 mg/kg, ip after 120 mins (reference value: 2.9 +/- 0.3%); format: functional; conditions: route intraperitoneal
Mus musculus [6] = species on record: Mus musculus; assay: Neurotoxicity in Swiss albino mouse assessed as minimal motor impairment after 4 hrs by rotarod test; format: toxicity, organism-based; conditions: in vivo
Summary of the method: (§1)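 Mice, either sex, 20-25 g, dosed at 30, 100 and 300 mg/kg. Minimal motor impairment was scored on the rotarod at 0.5 and 4.0 h. Value reported is the minimum dose showing the effect in half or more of three mice per group.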

Rattus norvegicus [7] = assay: Antinociceptive activity in Wistar rat chronic constriction injury model assessed as reversal of tactile allodynia at 100 mg/kg, ip after 120 mins (reference value: 4.1 +/- 2.1%); format: functional; conditions: route intraperitoneal
Rattus norvegicus [8] = assay: Antinociceptive activity in Wistar rat chronic constriction injury model assessed as reversal of spontaneous pain response at 100 mg/kg, ip after 120 mins (reference value: 4.5 +/- 0.2%); format: functional; conditions: route intraperitoneal
Rattus norvegicus [9] = assay: Antinociceptive activity in Wistar rat partial sciatic nerve ligation model assessed as reversal of spontaneous pain response at 100 mg/kg, ip after 30 mins (reference value: 3.2 +/- 0.3%); format: functional; conditions: route intraperitoneal
Mus musculus [10] = assay: Antinociceptive activity in Swiss albino mouse assessed as inhibition of formalin-induced flinching at 100 mg/kg administered 30 mins prior to test measured up to 5 mins relative to control; format: functional
Rattus norvegicus [11] = assay: Antinociceptive activity in Wistar rat chronic constriction injury model assessed as reversal of cold allodynia at 100 mg/kg, ip after 120 mins (reference value: 5.4 +/- 1.9%); format: functional; conditions: route intraperitoneal
Rattus norvegicus [12] = assay: Antinociceptive activity in Wistar rat partial sciatic nerve ligation model assessed as reversal of tactile allodynia at 100 mg/kg, ip after 60 mins (reference value: 12.5 +/- 1.2%); format: functional; conditions: route intraperitoneal
Rattus norvegicus [13] = assay: Antinociceptive activity in Wistar rat partial sciatic nerve ligation model assessed as reversal of spontaneous pain response at 100 mg/kg, ip after 120 mins (reference value: 1.2 +/- 0.1%); format: functional; conditions: route intraperitoneal
Rattus norvegicus [14] = assay: Antinociceptive activity in Wistar rat partial sciatic nerve ligation model assessed as reversal of cold allodynia at 100 mg/kg, ip after 30 mins (reference value: 4.1 +/- 1.0%); format: functional; conditions: route intraperitoneal
Rattus norvegicus [15] = assay: Antinociceptive activity in Wistar rat chronic constriction injury model assessed as reversal of tactile allodynia at 100 mg/kg, ip after 60 mins (reference value: 1.3 +/- 0.3%); format: functional; conditions: route intraperitoneal
Rattus norvegicus [16] = assay: Antinociceptive activity in Wistar rat chronic constriction injury model assessed as reversal of cold allodynia at 100 mg/kg, ip after 30 mins (reference value: 0.6 +/- 2.7%); format: functional; conditions: route intraperitoneal
Rattus norvegicus [17] = assay: Antinociceptive activity in Wistar rat chronic constriction injury model assessed as reversal of mechanical allodynia at 100 mg/kg, ip after 30 mins (reference value: 4.7 +/- 2.1%); format: functional; conditions: route intraperitoneal
Mus musculus [18] = assay: Antinociceptive activity in Swiss albino mouse assessed as inhibition of acetic acid-induced writhing at 100 mg/kg administered 30 mins prior to acetic acid-challenge measured for 30 mins relative to control; format: functional
Summary of the method: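 Swiss albino mice (20–25 g, either sex); writhing induced by i.p. 0.1 mL of 2.0% v/v acetic acid given half an hour after test compound dosing.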

Rattus norvegicus [19] = assay: Antinociceptive activity in Wistar rat partial sciatic nerve ligation model assessed as reversal of mechanical allodynia at 100 mg/kg, ip after 30 mins (reference value: 2.9 +/- 0.3%); format: functional; conditions: route intraperitoneal
Rattus norvegicus [20] = assay: Antinociceptive activity in Wistar rat chronic constriction injury model assessed as reversal of mechanical allodynia at 100 mg/kg, ip after 60 mins (reference value: 4.9 +/- 1.0%); format: functional; conditions: route intraperitoneal
Rattus norvegicus [21] = assay: Antinociceptive activity in Wistar rat partial sciatic nerve ligation model assessed as reversal of mechanical allodynia at 100 mg/kg, ip after 60 mins (reference value: 2.8 +/- 0.3%); format: functional; conditions: route intraperitoneal
Mus musculus [22] = assay: Antinociceptive activity in Swiss albino mouse assessed as inhibition of formalin-induced flinching at 100 mg/kg administered 30 mins prior to test measured for 10 to 30 mins relative to control; format: functional
Rattus norvegicus [23] = assay: Antinociceptive activity in Wistar rat partial sciatic nerve ligation model assessed as reversal of tactile allodynia at 100 mg/kg, ip after 30 mins (reference value: 7.7 +/- 0.7%); format: functional; conditions: route intraperitoneal
Rattus norvegicus [24] = assay: Antinociceptive activity in Wistar rat chronic constriction injury model assessed as reversal of mechanical allodynia at 100 mg/kg, ip after 120 mins (reference value: 5.3 +/- 0.5%); format: functional; conditions: route intraperitoneal
Rattus norvegicus [25] = assay: Antinociceptive activity in Wistar rat partial sciatic nerve ligation model assessed as reversal of cold allodynia at 100 mg/kg, ip after 60 mins (reference value: 2.5 +/- 0.3%); format: functional; conditions: route intraperitoneal
Mus musculus [26] = species on record: Mus musculus; assay: Neurotoxicity in Swiss albino mouse assessed as minimal motor impairment after 0.5 hrs by rotarod test; format: toxicity, organism-based; conditions: in vivo; summary of the method: as §1
Rattus norvegicus [27] = assay: Antinociceptive activity in Wistar rat partial sciatic nerve ligation model assessed as reversal of cold allodynia at 100 mg/kg, ip after 120 mins (reference value: 1.5 +/- 0.5%); format: functional; conditions: route intraperitoneal
Rattus norvegicus [28] = assay: Antinociceptive activity in Wistar rat chronic constriction injury model assessed as reversal of spontaneous pain response at 100 mg/kg, ip after 30 mins (reference value: 8.9 +/- 4.6%); format: functional; conditions: route intraperitoneal
Rattus norvegicus [29] = assay: Antinociceptive activity in Wistar rat chronic constriction injury model assessed as reversal of tactile allodynia at 100 mg/kg, ip after 30 mins (reference value: 3.4 +/- 0.8%); format: functional; conditions: route intraperitoneal
Mus musculus [30] = assay: Neurotoxicity in Swiss albino mouse assessed as minimal motor impairment at 300 mg/kg after 0.5 hrs by rotarod test; format: toxicity, organism-based; set-up: dose 300 mg/kg; conditions: in vivo
Summary of the method: (§2)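 Swiss albino mice of either sex, 20-25 g, dosed at 30, 100 and 300 mg/kg, three per group. Minimal motor impairment scored by rotarod at 0.5 and 4.0 h after dosing. Reported value is the lowest dose giving impairment in half or more of the mice.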

Mus musculus [31] = assay: Neurotoxicity in Swiss albino mouse assessed as minimal motor impairment at 300 mg/kg after 4 hrs by rotarod test; format: toxicity, organism-based; set-up: dose 300 mg/kg; conditions: in vivo; summary of the method: as §2

Row | SMILES | Activity (Rattus norvegicus [1]) [%] | Activity (Rattus norvegicus [2]) [%] | Activity (Rattus norvegicus [3]) [%] | Activity (Rattus norvegicus [4]) [%] | Activity (Rattus norvegicus [5]) [%] | Activity (Rattus norvegicus [7]) [%] | Activity (Rattus norvegicus [8]) [%] | Activity (Rattus norvegicus [9]) [%] | inhibition in vivo at 100 mg/kg (Mus musculus [10]) [%] | Activity (Rattus norvegicus [11]) [%] | Activity (Rattus norvegicus [12]) [%] | Activity (Rattus norvegicus [13]) [%] | Activity (Rattus norvegicus [14]) [%] | Activity (Rattus norvegicus [15]) [%] | Activity (Rattus norvegicus [16]) [%] | Activity (Rattus norvegicus [17]) [%] | inhibition in vivo at 100 mg/kg (Mus musculus [18]) [%] | Activity (Rattus norvegicus [19]) [%] | Activity (Rattus norvegicus [20]) [%] | Activity (Rattus norvegicus [21]) [%] | further results
1 | CCN1CCc2c(c(C(C)(C)C)nn2C(=O)Nc2ccc(F)cc2F)C1 | 85.9 | 65 | 38.3 | 64.4 | 43.9 | 51.7 | 91.6 | 89.3 | 4.4 | 40 | 51.7 | 56.9 | 64.3 | 58.3 | 64.3 | 70.8 | 71.9 | 60 | 72.9 | 60.2 | MLD (Mus musculus [6]): 100 mg/kg; inhibition in vivo at 100 mg/kg (Mus musculus [22]): 73.4%; Activity (Rattus norvegicus [23]): 66.7%; Activity (Rattus norvegicus [24]): 11.2%; Activity (Rattus norvegicus [25]): 64.4%; MLD (Mus musculus [26]): 100 mg/kg; Activity (Rattus norvegicus [27]): 40%; Activity (Rattus norvegicus [28]): 81.6%; Activity (Rattus norvegicus [29]): 61.2%
2 | CCN1CCc2c(c(C)nn2C(=O)Nc2ccc(C)cc2C)C1 | 67.5 | 34.4 | 30.2 | 37.3 | 18.7 | 66.1 | 64.4 | 40.7 | 7 | 41.8 | 41.9 | 5.9 | 60.4 | 56.6 | 54.4 | 70.8 | 56.1 | 63.3 | 57.5 | 50.5 | MLD (Mus musculus [6]): 300 mg/kg; inhibition in vivo at 100 mg/kg (Mus musculus [22]): 16.3%; Activity (Rattus norvegicus [23]): 53.3%; Activity (Rattus norvegicus [24]): 65%; Activity (Rattus norvegicus [25]): 14.3%; MLD (Mus musculus [26]): 300 mg/kg; Activity (Rattus norvegicus [27]): 38.7%; Activity (Rattus norvegicus [28]): 72.9%; Activity (Rattus norvegicus [29]): 17.2%
3 | CCN1CCc2c(c(C)nn2C(=O)Nc2c(C)cccc2C)C1 | 68.3 | 66.1 | 38.3 | 52.6 | 44.4 | 65.1 | 53.7 | 70.3 | 12.2 | 13.4 | 46.4 | 58.4 | 61.3 | 58 | 63.4 | 67 | 60.5 | 57.8 | 73.2 | 69.4 | Activity (Mus musculus [30]): Non-toxic; inhibition in vivo at 100 mg/kg (Mus musculus [22]): 78.9%; Activity (Rattus norvegicus [23]): 18.4%; Activity (Rattus norvegicus [24]): 26.1%; Activity (Rattus norvegicus [25]): 41.6%; Activity (Mus musculus [31]): Non-toxic; Activity (Rattus norvegicus [27]): 37.2%; Activity (Rattus norvegicus [28]): 77.3%; Activity (Rattus norvegicus [29]): 55%
4 | CCN1CCc2c(c(C(C)(C)C)nn2C(=O)Nc2ccc(Cl)cc2)C1 | 22.3 | 13.9 | 28.5 | 10.8 | 11.1 | 12.8 | 12.5 | 20.9 | 3.5 | 10.5 | 3.5 | 6.3 | 18.2 | 13.8 | 17.8 | 20 | 15.8 | 11.1 | 11.7 | 16.7 | Activity (Mus musculus [30]): Non-toxic; inhibition in vivo at 100 mg/kg (Mus musculus [22]): 68.3%; Activity (Rattus norvegicus [23]): 15.1%; Activity (Rattus norvegicus [24]): 2.2%; Activity (Rattus norvegicus [25]): 17.2%; Activity (Mus musculus [31]): Non-toxic; Activity (Rattus norvegicus [27]): 10.6%; Activity (Rattus norvegicus [28]): 18.3%; Activity (Rattus norvegicus [29]): 13.8%
5 | CCN1CCc2c(c(C(C)(C)C)nn2C(=O)Nc2cc(C)ccc2F)C1 | 20.5 | 9.9 | 4.5 | 7.1 | 8.8 | 4.5 | 53.9 | 15.5 | 7 | 12 | 12.2 | 7.5 | 19.3 | 12.2 | 3.4 | 13.8 | 17.5 | 12.1 | 12.7 | 12.1 | Activity (Mus musculus [30]): Non-toxic; inhibition in vivo at 100 mg/kg (Mus musculus [22]): 60.5%; Activity (Rattus norvegicus [23]): 12.2%; Activity (Rattus norvegicus [24]): 8.8%; Activity (Rattus norvegicus [25]): 16.4%; Activity (Mus musculus [31]): Non-toxic; Activity (Rattus norvegicus [27]): 19.3%; Activity (Rattus norvegicus [28]): 14.4%; Activity (Rattus norvegicus [29]): 19.7%
6 | CCN1CCc2c(c(C(C)(C)C)nn2C(=O)Nc2cc(C)ccc2C)C1 | 19.8 | 14.4 | 4.5 | 10.1 | 14.3 | 44.7 | 12.4 | 4.9 | 0 | 40.5 | 16.7 | 13.6 | 12 | 9.7 | 17.9 | 18.2 | 63.1 | 14.3 | 18.2 | 7.1 | Activity (Mus musculus [30]): Non-toxic; inhibition in vivo at 100 mg/kg (Mus musculus [22]): 15.7%; Activity (Rattus norvegicus [23]): 36.4%; Activity (Rattus norvegicus [24]): 9.1%; Activity (Rattus norvegicus [25]): 12.7%; Activity (Mus musculus [31]): Non-toxic; Activity (Rattus norvegicus [27]): 9.5%; Activity (Rattus norvegicus [28]): 21.1%; Activity (Rattus norvegicus [29]): 4.5%
